The values below come from ChEMBL document CHEMBL1817571, “Design and synthesis of new prostaglandin D₂ receptor antagonists” (Bioorg Med Chem, 2011).

The nature of data set [1]: AUC (infinity) in rat at 10 mg/kg, po. The arrangement: time infinity, dose 10 mg/kg, route oral. As to conditions: plasma. The class given is ADME, organism-based. An outline of the steps:
(§1)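 Fasted male rats (n = 3) received 1 mg/kg iv or 10 mg/kg po. Jugular vein blood was drawn with a heparinized syringe at pre-dose and 2 (iv only), 5, 15 and 30 min, and 1, 2, 4, 6 and 8 h. Plasma was obtained by centrifugation at 4 °C and stored at −80 °C. AUC, Cmax, T1/2, Vss and CL came from the plasma concentration–time course. BA was derived from dose-normalized AUCpo/AUCiv.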

Data set [2] deals with T1, Prostaglandin D2 receptor (Mus musculus, UniProt P70263).
T1 sequence (P70263 whole entry): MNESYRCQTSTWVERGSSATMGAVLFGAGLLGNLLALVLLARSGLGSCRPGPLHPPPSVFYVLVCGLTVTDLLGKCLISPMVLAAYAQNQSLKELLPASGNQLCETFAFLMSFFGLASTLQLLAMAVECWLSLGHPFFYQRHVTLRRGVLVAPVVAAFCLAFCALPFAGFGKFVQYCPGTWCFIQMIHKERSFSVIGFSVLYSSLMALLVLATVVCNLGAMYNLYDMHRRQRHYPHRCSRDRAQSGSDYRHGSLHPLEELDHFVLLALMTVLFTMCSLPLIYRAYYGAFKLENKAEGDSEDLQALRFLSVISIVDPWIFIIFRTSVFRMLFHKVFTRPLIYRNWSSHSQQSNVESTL
As to the kind of experiment: Displacement of [3H]PGD2 from mouse prostanoid DP receptor expressed in CHO cells after 20 mins by liquid scintillation counting.

Data set [3] addresses Prostaglandin E2 receptor EP2 subtype (Mus musculus, UniProt Q62053). As to the kind of experiment: Displacement of [3H]PGE2 from mouse prostaglandin EP2 receptor expressed in CHO cells after 60 mins by liquid scintillation counting. The class given is cell-based. In short, it runs like this: (§2)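 Membranes came from CHO cells stably expressing mEP1, EP2, EP3 or EP4. They were incubated with 2.5 nM [3H]PGE2 and graded test concentrations in 10 mM KH2PO4–KOH (1 mM EDTA, 10 mM MgCl2, 100 mM NaCl, pH 6.0) at room temperature, 20 min for EP1 and 60 min for EP2–4. Reactions were filtered on GF/B, washed with ice-cold buffer, and counted by scintillation. IC50 came by regression, with Ki via Cheng–Prusoff.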

Data set [4] is described as follows: AUC (infinity) in rat at 1 mg/kg, iv. In kind it is ADME, organism-based. The note with it: plasma. More on the design: time infinity, dose 1 mg/kg, route intravenous. In short, it runs like this:
as §1

In data set [5] the target is T1, Prostaglandin D2 receptor. Description: Antagonist activity at mouse prostanoid DP receptor expressed in CHO cells assessed as inhibition of PGD2-induced intracellular cAMP production. The class given is functional, cell-based. In short, it runs like this: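 CHO-mDP cells were seeded at 1×10^5 cells/well and grown 2 days. They were preincubated about 10 min at 37 °C in MEM with 2 µM diclofenac, then about 10 min in MEM with 0.1% BSA, 1 mM IBMX and 2 µM diclofenac. Test compounds at various concentrations plus 10 nM PGD2 were then added for 10 min at 37 °C. Reactions were stopped with 10% TCA, extracted with tri-n-octylamine/chloroform, and cAMP was measured by EIA.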
On the technique in general: Changes in cAMP serve as a functional read-out for many G protein-coupled receptors.

A short description of data set [6]: Half life in rat at 1 mg/kg, iv. The arrangement: dose 1 mg/kg, route intravenous. In kind it is ADME, organism-based. The note with it: in vivo. An outline of the steps:
as §1

Data set [7] can be described thus: Cmax in rat at 10 mg/kg, po. The class given is ADME, organism-based. More on the design: dose 10 mg/kg, route oral. The note with it: in vivo. An outline of the steps: as §1
Data set [8] addresses Prostaglandin E2 receptor EP4 subtype (Mus musculus, UniProt P32240). As to the kind of experiment: Displacement of [3H]PGE2 from mouse prostaglandin EP4 receptor expressed in CHO cells after 60 mins by liquid scintillation counting. In kind it is cell-based. In short, it runs like this: as §2
Data set [9] concerns the target T2, Prostaglandin E2 receptor EP1 subtype (Mus musculus, UniProt P35375).
T2 sequence (P35375 whole entry): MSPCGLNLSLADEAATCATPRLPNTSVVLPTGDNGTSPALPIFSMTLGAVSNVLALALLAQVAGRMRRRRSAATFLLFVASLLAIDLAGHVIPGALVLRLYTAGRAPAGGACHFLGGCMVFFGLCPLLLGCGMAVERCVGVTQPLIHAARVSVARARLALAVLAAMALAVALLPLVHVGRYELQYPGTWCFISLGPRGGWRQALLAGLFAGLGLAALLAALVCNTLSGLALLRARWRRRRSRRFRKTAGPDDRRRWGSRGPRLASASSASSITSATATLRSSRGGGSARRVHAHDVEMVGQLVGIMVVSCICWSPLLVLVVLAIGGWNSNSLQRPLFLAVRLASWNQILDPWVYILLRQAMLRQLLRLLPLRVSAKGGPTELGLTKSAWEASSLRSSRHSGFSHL
Description: Displacement of [3H]PGE2 from mouse prostaglandin EP1 receptor expressed in CHO cells after 20 mins by liquid scintillation counting. (In general: Displacement assays read how much labelled ligand stays bound in the presence of the test substance.)

The target of data set [10] is T3, Prostaglandin E2 receptor EP3 subtype (Mus musculus, UniProt P30557).
T3 sequence (P30557 whole entry): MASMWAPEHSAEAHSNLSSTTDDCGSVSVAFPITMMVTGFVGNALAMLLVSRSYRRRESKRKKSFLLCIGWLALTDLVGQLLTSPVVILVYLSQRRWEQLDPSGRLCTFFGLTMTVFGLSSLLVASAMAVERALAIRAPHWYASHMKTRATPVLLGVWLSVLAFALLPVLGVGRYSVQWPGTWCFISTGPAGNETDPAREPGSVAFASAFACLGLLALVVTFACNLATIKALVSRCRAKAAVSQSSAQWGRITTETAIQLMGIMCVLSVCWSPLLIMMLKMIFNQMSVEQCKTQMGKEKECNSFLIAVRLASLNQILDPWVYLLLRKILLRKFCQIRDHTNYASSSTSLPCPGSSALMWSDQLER
Description: Displacement of [3H]PGE2 from mouse prostaglandin EP3alpha receptor expressed in CHO cells after 60 mins by liquid scintillation counting. The class given is cell-based. In short, it runs like this:
as §2

Data set [11] in a line: Half life in rat at 10 mg/kg, po. The class given is ADME, organism-based. The arrangement: dose 10 mg/kg, route oral. As to conditions: in vivo. In short, it runs like this:
as §1

The target in data set [12] is Prostacyclin receptor (Homo sapiens, UniProt P43119). Description: Displacement of [3H]Iloprost from human prostanoid IP receptor expressed in CHO cells after 30 mins by liquid scintillation counting.
Data set [13] can be described thus: Volume of distribution at steady state in rat at 1 mg/kg, iv. In kind it is ADME, organism-based. The arrangement: dose 1 mg/kg, route intravenous. The note with it: in vivo, read-out: Vdss. In short, it runs like this: as §1
Data set [14] can be described thus: Oral bioavailability in rat at 10 mg/kg. In kind it is ADME, organism-based. The note with it: in vivo. An outline of the steps: as §1
Data set [15] is described as follows: Total clearance in rat at 1 mg/kg, iv. The note with it: in vivo. More on the design: dose 1 mg/kg, route intravenous. The class given is ADME, organism-based. In short, it runs like this:
as §1

Data set [16] concerns the target T2, Prostaglandin E2 receptor EP1 subtype. As to the kind of experiment: Displacement of [3H]PGE2 from mouse prostaglandin EP1 receptor expressed in CHO cells after 60 mins by liquid scintillation counting. The class given is cell-based.
The target in data set [17] is Prostaglandin F2-alpha receptor (Mus musculus, UniProt P43117). Description: Displacement of [3H]PGF2alpha from mouse prostanoid FP receptor expressed in CHO cells after 60 mins by liquid scintillation counting. In kind it is cell-based. In short, it runs like this:
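CHO-mFP membranes were incubated with 2.5 nM [3H]PGF2α and varied test concentrations in 10 mM KH2PO4–KOH, 1 mM EDTA, 10 mM MgCl2, 100 mM NaCl, pH 6.0, for 60 min at room temperature. Samples were then filtered on GF/B, washed with ice-cold phosphate/NaCl buffer, and counted by scintillation. IC50 came from the regression curve, and Ki = IC50/(1+[L]/Kd).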

Data set [18] concerns the target T4, Thromboxane A2 receptor (Homo sapiens, UniProt P21731).
T4 sequence (P21731 whole entry): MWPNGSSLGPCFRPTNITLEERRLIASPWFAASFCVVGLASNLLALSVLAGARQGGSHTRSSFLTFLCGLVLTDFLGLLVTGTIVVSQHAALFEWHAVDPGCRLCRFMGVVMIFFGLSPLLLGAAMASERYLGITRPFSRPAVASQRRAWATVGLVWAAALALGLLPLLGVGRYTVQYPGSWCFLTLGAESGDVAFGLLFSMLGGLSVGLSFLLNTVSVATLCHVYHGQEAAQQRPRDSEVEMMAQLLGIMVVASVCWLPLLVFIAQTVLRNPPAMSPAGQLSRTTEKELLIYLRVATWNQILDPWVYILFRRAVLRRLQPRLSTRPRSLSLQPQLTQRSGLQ
Description: Displacement of [3H]-SQ29548 from human prostanoid TP receptor expressed in CHO cells after 30 mins by liquid scintillation counting.

Data set [19] in a line: AUClast in rat at 1 mg/kg, iv. More on the design: time 0 - last, dose 1 mg/kg, route intravenous. The class given is ADME, organism-based. The note with it: plasma. An outline of the steps: as §1
The nature of data set [20]: AUClast in rat at 10 mg/kg, po. The note with it: plasma. In kind it is ADME, organism-based. The arrangement: dose 10 mg/kg, route oral, time 0 - last. An outline of the steps:
as §1

Chain of Prostacyclin receptor (P43119 whole entry): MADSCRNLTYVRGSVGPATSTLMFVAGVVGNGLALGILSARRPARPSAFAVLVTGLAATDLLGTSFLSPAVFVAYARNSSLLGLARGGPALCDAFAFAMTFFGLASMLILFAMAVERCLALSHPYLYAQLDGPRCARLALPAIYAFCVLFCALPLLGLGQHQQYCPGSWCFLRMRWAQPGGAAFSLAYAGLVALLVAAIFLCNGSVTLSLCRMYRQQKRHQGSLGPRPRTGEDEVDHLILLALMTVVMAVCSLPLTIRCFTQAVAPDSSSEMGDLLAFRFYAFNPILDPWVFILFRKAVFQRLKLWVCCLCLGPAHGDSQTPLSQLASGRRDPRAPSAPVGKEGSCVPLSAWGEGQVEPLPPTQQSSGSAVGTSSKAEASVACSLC
Chain of Prostaglandin E2 receptor EP4 subtype (P32240 whole entry): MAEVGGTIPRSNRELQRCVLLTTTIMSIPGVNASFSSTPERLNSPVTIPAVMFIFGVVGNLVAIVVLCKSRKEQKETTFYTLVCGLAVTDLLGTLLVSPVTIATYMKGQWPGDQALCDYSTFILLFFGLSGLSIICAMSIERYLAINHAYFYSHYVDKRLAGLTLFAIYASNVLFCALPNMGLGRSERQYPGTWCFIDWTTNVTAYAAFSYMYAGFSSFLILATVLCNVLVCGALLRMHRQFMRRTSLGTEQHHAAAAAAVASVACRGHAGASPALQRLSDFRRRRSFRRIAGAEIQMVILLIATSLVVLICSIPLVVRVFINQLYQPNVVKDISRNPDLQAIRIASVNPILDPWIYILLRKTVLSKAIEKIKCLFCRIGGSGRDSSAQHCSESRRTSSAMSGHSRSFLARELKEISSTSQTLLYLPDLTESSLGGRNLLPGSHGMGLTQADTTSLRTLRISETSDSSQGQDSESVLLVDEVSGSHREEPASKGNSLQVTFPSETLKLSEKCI
Chain of Prostaglandin E2 receptor EP2 subtype (Q62053 whole entry): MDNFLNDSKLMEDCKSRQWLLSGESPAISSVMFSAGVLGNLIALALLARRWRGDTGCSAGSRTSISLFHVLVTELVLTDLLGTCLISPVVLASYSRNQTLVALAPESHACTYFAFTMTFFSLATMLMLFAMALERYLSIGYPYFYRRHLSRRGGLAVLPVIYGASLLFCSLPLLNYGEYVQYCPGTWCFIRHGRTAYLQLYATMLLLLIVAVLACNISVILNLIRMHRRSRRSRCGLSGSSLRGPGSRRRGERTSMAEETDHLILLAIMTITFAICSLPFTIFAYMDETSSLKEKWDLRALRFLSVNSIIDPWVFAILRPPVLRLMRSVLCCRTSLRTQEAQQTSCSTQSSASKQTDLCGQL
Chain of Prostaglandin F2-alpha receptor (P43117 whole entry): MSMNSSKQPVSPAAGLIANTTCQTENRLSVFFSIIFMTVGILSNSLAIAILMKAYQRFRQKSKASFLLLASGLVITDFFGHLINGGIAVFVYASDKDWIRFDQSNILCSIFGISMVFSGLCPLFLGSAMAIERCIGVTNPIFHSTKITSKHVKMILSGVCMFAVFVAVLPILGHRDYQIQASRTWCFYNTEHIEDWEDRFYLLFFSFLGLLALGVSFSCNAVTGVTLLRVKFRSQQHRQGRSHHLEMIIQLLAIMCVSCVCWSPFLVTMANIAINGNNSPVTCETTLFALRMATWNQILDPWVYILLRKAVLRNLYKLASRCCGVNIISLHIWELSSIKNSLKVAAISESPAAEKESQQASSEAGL

Take `CN1C[C@@H](COc2ccc(C(=O)Nc3cccc(CC(=O)O)c3)cc2)Oc2ccccc21`: the AUC(0-inf) (commonly the area under the concentration-time curve extrapolated to infinity) came out at 8000 ng·h/mL in [1] and 670 ng·h/mL in data set [4]. In addition, the Ki (commonly a dissociation constant, usually derived from enzyme kinetics or from competition with a known ligand) in [2] is 310 nM; in [3], 520 nM; in data set [8] it was over 10000 nM; in data set [9] it was 2100 nM; in data set [10] it was over 10000 nM; in data set [12], 6400 nM. In addition, in data set [5], the 50% inhibitory concentration (IC50) (in general, the point on the concentration scale where inhibition reaches its midpoint) turned out to be 220 nM. Moreover, the half-life – broadly, the time in which the quantity being followed falls by half – in data set [6] was 0.27 h; in data set [11] it was 1.8 h. Moreover, the Cmax (usually the peak of the concentration-time curve) in data set [7] amounted to 4900 ng/mL. In [13], the Vd was determined as 0.22 L/kg. The bioavailability in [14] worked out at 119%. Besides, the clearance – broadly, a measure of how efficiently the substance is removed, as volume per time – in data set [15] was 25 mL/min/kg.
As for `CN1C[C@@H](COc2ccc(C(=O)Nc3cc(CC(=O)O)ccc3F)c(Cl)c2)Oc2ccccc21`, the Ki in [16] is over 10000 nM; in data set [17], over 10000 nM; in data set [2], 17 nM; in data set [3], 22 nM; in data set [8], over 10000 nM; in data set [10], over 10000 nM. The Ki in data set [12] and in [18] was over 10000 nM throughout. For the same molecule, the IC50 in data set [5] is 7.4 nM.
As to `Cc1ccc(CC(=O)O)cc1NC(=O)c1ccc(OC[C@@H]2CN(C)c3ccccc3O2)cc1C`, the Ki in data set [17] was over 10000 nM; in data set [2], 31 nM; in [3], 170 nM; in [8] it was over 10000 nM; in [9] it was over 10000 nM; in data set [10] it was over 10000 nM. Besides, the Ki is 2600 nM in data set [12] and over 10000 nM in [18]. Further, the values for the AUC(0-t) in data set [19] and in data set [20] were 4600 ng·h/mL and 28800 ng·h/mL, respectively. For the same molecule, the IC50 in [5] was 4.6 nM. Besides, the values for the half-life in data set [6] and in [11] were 3.1 h and 5.2 h, respectively. The same molecule registered a Cmax in data set [7] of 8700 ng/mL. Further, the Vd in data set [13] came to 0.61 L/kg. The bioavailability in [14] turned out to be 62%. The same molecule registered a clearance in data set [15] of 3.3 mL/min/kg.
